ChEMBL document CHEMBL4261588, “Breathing new life into West Nile virus therapeutics; discovery and study of zafirlukast as an NS2B-NS3 protease inhibitor” (Eur J Med Chem, 2018)
The source made the active and inactive calls. The calls are words filed in the database; no cut-off is given here.

Legend:
[1] = test system: West Nile virus; assay: Inhibition of West Nile virus NS2B-NS3 protease at 60 uM using Mca-KKR-GDap(DNP)AK-NH2 as substrate measured every 30 secs for 20 mins by FRET assay
[2] = Inhibition of West Nile virus NS2B-NS3 protease using Mca-KKR-GDap(DNP)AK-NH2 as substrate measured every 30 secs for 20 mins by FRET assay
Method in brief: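 FRET read-out: protease cleavage of a peptide carrying a fluorophore and a quencher on either side of the cleavage site raises fluorescence in proportion to enzyme activity. IC50 is taken as the inhibitor concentration that lowers enzymatic activity by 50%.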

[3] = test system: West Nile virus; assay: Inhibition of West Nile virus NS2B-NS3 protease using Mca-KKR-GDap(DNP)AK-NH2 as substrate measured every 30 secs for 5 mins in presence of CHAPS by FRET assay
Method in brief: (§1)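 Aggregation counter-screen run in the FRET protease assay, with inhibition followed across a range of detergent concentrations (0-0.2 %) of CHAPS and of Brij35.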

[4] = test system: West Nile virus; assay: Inhibition of West Nile virus NS2B-NS3 protease using Mca-KKR-GDap(DNP)AK-NH2 as substrate measured every 30 secs for 5 mins in presence of Brij35 by FRET assay; method in brief: as §1
[5] = test system: West Nile virus; assay: Mixed inhibition of West Nile virus NS2B-NS3 protease using Mca-KKR-GDap(DNP)AK-NH2 as substrate measured every 30 secs for 10 mins by Lineweaver-burk plot analysis

Structure (SMILES)	inhibition [1] [%]	further results
COc1cc(C(=O)NCc2ccccc2)ccc1Cc1cn(C)c2ccc(NC(=O)OC3CCCC3)cc12	5	
COc1cc(C(=O)NS(=O)(=O)c2ccccc2C)ccc1Cn1ccc2cc(NC(=O)OC3CCCC3)ccc21	79	
COC(=O)c1ccc(Cn2ccc3cc(NC(=O)OC4CCCC4)ccc32)c(OC)c1	5	
COc1cc(C(=O)NS(=O)(=O)c2ccccc2C)ccc1Cc1cn(C)c2ccc(NC(=O)OC3CCCC3)cc12 [ZAFIRLUKAST]		IC50 [2]: 32 µM; inhibition [3]: Active; inhibition [4]: Active; inhibition [5]: Active
COC(=O)c1ccc(Cc2cn(C)c3ccc(NC(=O)OC4CCCC4)cc23)c(OC)c1	12	
Cc1ccccc1S(=O)(=O)NC(=O)c1ccc(NC(=O)OC2CCCC2)cc1	4	
Cn1ccc2cc(NC(=O)OC3CCCC3)ccc21	6	

Now from value to compound, other results behind:

inhibition [1] [%]	Structure (SMILES)	further results
92	COc1cc(C(=O)NS(=O)(=O)c2ccccc2C)ccc1Cc1cn(C)c2ccc(NC(=O)Oc3ccccc3)cc12	IC50 [2]: 22 µM
33	COc1cc(C(=O)NS(=O)(=O)c2ccccc2C)ccc1Cc1cn(C)c2ccc(NC(=O)CC3CCCC3)cc12	
12	CCOC(=O)Nc1ccc2c(c1)c(Cc1ccc(C(=O)NS(=O)(=O)c3ccccc3C)cc1OC)cn2C	
64	Cc1ccccc1S(=O)(=O)NC(=O)c1ccc(Cc2cn(C)c3ccc(NC(=O)OC4CCCC4)cc23)cc1	
30	COc1cc(C(=O)NS(=O)(=O)c2ccccc2C)ccc1Cc1cccc(NC(=O)OC2CCCC2)c1	
81	COc1cc(C(=O)NS(=O)(=O)c2ccccc2)ccc1Cc1cn(C)c2ccc(NC(=O)OC3CCCC3)cc12	
